Laboratory results published in ChEMBL document CHEMBL3627606, “Development of Novel, CNS Penetrant Positive Allosteric Modulators for the Metabotropic Glutamate Receptor Subtype 1 (mGlu1), Based on an N-(3-Chloro-4-(1,3-dioxoisoindolin-2-yl)phenyl)-3-methylfuran-2-carboxamide Scaffold, That Potentiate Wild Type and Mutant mGlu1 Receptors Found in …” (J Med Chem, 2015).
pEC50, pIC50: −log10 of the molar value.

Assays:
[1] = Mean residence time in Sprague-Dawley rat at 0.2 mg/kg, iv by LC-MS/MS analysis; conditions: in vivo
[2] = test system: Metabotropic glutamate receptor 1 (Homo sapiens), Q13255 [P1014S]; test: Agonist activity at human mGlu1 P1014S mutant receptor expressed in HEK293 cells assessed as calcium mobilization at > 1 uM uM by Fluo-4AM dye based fluorescence analysis; format: functional, cell-based
[3] = Plasma concentration in Sprague-Dawley rat at 0.2 mg/kg, iv after 0.25 hrs by LC-MS/MS analysis
[4] = biological target: Metabotropic glutamate receptor 1 (Rattus norvegicus, UniProt P23385); test: Positive allosteric modulation of rat mGlu1 receptor assessed as potentiation of glutamate-induced calcium mobiliztion by cell based assay; format: functional
Summary of the method: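 Rat mGlu1 WT calcium mobilization concentration-response curves. EC50 and % Glu Max were derived from the curves.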

Rattus norvegicus = test: Volume of distribution at steady state in Sprague-Dawley rat at 0.2 mg/kg, iv by LC-MS/MS analysis; conditions: in vivo
[5] = biological target: T1, Metabotropic glutamate receptor 4 (Homo sapiens, UniProt Q14833); test: Positive allosteric modulation of human mGlu4 receptor assessed as potentiation of glutamate-induced calcium mobiliztion by cell based assay relative to PHCCC
Cytochrome P450 2D6 = Cytochrome P450 2D6 (Homo sapiens, UniProt P10635); test: Inhibition of CYP2D6 in human liver microsomes by LC-MS/MS analysis; format: ADME
Homo sapiens = species on record: Homo sapiens; test: Intrinsic clearance in human hepatocytes at 1 uM by LC-MS/MS analysis; conditions: read-out: CLH
[6] = biological target: T1, Metabotropic glutamate receptor 4; test: Positive allosteric modulation of human mGlu4 receptor assessed as potentiation of glutamate-induced calcium mobiliztion by cell based assay; format: functional; conditions: read-out: EC50
[7] = test system: Metabotropic glutamate receptor 1 (Homo sapiens), Q13255 [A683E]; test: Agonist activity at human mGlu1 A683E mutant receptor expressed in HEK293 cells assessed as calcium mobilization at > 1 uM uM by Fluo-4AM dye based fluorescence analysis; format: functional, cell-based
Chain of Metabotropic glutamate receptor 1 (Homo sapiens), Q13255 [A683E] (Q13255 whole entry A683E): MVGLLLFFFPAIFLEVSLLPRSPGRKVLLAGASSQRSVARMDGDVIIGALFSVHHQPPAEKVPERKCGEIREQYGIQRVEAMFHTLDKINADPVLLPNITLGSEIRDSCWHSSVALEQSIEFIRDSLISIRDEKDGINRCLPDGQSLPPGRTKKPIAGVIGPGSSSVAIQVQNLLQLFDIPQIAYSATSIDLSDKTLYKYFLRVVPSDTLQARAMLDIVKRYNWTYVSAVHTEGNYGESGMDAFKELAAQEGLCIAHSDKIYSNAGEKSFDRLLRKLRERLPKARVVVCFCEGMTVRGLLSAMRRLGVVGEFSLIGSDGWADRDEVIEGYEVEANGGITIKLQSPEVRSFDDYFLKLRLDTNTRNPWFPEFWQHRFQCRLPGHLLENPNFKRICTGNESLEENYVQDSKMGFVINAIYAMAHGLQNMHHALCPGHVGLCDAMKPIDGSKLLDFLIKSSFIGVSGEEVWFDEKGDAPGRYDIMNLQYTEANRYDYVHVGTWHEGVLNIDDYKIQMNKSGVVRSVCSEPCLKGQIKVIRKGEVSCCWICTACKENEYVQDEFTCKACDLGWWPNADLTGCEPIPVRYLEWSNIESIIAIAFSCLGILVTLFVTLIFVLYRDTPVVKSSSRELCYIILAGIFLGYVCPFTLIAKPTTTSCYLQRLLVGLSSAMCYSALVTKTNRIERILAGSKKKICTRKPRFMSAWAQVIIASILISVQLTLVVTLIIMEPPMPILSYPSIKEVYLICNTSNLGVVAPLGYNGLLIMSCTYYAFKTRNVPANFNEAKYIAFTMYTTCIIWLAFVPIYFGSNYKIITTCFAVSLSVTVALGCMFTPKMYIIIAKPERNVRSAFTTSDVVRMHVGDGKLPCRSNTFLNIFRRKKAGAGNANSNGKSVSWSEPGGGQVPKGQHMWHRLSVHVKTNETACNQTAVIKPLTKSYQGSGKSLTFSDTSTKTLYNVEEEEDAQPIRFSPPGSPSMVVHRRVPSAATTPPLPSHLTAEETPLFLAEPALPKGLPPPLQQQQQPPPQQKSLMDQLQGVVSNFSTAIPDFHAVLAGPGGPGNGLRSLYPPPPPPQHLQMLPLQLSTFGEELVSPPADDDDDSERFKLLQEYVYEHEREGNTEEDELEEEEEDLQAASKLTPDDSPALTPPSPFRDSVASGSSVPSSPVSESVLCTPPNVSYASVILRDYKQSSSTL

T1 sequence (Q14833 whole entry): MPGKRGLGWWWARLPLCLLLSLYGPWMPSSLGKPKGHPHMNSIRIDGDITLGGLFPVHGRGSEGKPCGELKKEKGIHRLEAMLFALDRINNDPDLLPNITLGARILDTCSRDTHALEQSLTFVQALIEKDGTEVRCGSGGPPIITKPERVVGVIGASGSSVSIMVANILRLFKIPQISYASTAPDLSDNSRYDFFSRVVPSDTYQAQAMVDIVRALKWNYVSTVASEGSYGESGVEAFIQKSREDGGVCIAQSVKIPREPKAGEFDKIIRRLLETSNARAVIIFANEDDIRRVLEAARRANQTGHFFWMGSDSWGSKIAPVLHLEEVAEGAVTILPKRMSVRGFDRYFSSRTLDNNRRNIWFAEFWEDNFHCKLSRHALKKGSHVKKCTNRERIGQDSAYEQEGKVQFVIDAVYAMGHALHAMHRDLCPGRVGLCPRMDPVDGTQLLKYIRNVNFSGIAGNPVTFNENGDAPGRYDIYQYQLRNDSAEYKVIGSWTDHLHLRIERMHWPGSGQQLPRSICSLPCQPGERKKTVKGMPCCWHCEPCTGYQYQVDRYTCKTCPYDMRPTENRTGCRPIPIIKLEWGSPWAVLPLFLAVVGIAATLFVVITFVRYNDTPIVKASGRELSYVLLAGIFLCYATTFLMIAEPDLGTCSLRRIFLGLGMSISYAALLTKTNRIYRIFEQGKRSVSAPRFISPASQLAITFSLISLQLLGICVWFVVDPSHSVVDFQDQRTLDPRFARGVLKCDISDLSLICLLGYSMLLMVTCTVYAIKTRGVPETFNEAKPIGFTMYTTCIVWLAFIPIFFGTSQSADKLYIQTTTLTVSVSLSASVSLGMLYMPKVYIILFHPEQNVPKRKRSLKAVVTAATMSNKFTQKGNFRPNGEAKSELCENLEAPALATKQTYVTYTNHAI
Chain of Metabotropic glutamate receptor 1 (P23385 whole entry): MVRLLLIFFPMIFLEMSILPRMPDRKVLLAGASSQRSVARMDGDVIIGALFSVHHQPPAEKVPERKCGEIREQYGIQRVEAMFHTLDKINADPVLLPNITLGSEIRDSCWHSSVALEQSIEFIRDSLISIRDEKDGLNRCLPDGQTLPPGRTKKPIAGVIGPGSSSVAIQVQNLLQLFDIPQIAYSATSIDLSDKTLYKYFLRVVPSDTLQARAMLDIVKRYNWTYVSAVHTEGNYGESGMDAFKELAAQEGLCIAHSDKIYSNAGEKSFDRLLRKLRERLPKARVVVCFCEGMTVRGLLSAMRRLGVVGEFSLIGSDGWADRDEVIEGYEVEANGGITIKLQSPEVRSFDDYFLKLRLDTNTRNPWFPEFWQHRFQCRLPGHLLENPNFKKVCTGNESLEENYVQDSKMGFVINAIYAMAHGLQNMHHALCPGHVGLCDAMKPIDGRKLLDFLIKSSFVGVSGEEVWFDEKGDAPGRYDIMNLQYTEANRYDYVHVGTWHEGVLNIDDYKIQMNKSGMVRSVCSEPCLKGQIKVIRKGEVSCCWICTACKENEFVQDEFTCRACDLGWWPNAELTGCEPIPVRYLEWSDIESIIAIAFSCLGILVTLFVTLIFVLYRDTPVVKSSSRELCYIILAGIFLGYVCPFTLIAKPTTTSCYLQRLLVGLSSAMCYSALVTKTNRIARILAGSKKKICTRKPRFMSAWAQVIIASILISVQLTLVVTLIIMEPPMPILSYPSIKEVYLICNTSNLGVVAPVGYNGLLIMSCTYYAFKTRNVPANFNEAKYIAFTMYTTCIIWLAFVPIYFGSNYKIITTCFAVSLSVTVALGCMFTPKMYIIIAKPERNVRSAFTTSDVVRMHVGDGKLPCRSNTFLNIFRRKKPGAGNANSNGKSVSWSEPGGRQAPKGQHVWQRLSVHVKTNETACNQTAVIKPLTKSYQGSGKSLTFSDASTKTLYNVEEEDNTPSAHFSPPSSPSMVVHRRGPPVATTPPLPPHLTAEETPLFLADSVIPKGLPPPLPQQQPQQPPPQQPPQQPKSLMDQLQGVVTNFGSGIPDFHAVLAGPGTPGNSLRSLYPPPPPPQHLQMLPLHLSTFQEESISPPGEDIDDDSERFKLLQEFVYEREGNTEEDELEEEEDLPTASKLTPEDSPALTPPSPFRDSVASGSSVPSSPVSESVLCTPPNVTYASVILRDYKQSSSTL
Chain of Metabotropic glutamate receptor 1 (Homo sapiens), Q13255 [P1014S] (Q13255 whole entry P1014S): as the sequence (Q13255 whole entry A683E) above, with E683A, P1014S counted along it
Chain of Cytochrome P450 2D6 (P10635 whole entry): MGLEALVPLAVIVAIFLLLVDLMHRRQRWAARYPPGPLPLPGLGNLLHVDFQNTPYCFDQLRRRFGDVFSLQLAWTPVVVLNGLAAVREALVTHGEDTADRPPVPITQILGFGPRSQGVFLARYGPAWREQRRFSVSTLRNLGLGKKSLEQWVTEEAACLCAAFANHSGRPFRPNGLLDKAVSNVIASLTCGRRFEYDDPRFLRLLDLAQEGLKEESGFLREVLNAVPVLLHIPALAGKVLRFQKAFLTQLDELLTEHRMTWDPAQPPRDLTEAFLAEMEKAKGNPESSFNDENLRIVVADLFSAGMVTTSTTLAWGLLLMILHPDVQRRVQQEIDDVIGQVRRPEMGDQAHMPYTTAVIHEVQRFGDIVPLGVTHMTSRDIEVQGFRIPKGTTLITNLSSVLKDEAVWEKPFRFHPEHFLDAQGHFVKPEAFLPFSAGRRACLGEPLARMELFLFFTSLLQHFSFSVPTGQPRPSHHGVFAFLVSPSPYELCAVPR

MRT [1]: 1.07 h
Activity [2]: 40%
concentration at 0.25 h [3]: 200 ng/mL
pEC50 [4]: 7.39
Vdss (Rattus norvegicus): 0.85 L/kg
%max [5]: 122%
pIC50 (Cytochrome P450 2D6): < 4.52
CLint scaled at 1 µM (Homo sapiens): 2.7 mL/min/kg
pEC50 [6]: 5.95
Activity [7]: 40%
SMILES: Cc1ccoc1C(=O)Nc1ccc(N2C(=O)c3cccc(F)c3C2=O)c(Cl)c1
